From ChEMBL document CHEMBL3112527, “Quinoline-pyrimidine hybrids: synthesis, antiplasmodial activity, SAR, and mode of action studies” (J Med Chem, 2014)
Converted amounts (≈) assume the structure as drawn. The source made the active and inactive calls. The rule behind the calls is not given here.

Columns and labels:
Plasmodium falciparum [1] = test: Antiplasmodial activity against chloroquine-sensitive asexual erythrocytic stage of Plasmodium falciparum D10 assessed as parasite growth inhibition by lactate dehydrogenase assay; format: functional, organism-based
Procedure, shortened: (§1)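 Parasite lactate dehydrogenase assay (modified Makler method). Samples held as 20 mg/mL stocks in DMSO, diluted on test day. Full dose-response: starting at 10 μg/mL, 2-fold serial dilution in complete medium over 10 concentrations down to 0.02 μg/mL. Chloroquine, artesunate and MMV390048 served as references. IC50 from nonlinear dose-response curve fitting; mean of three independent experiments.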

Influenza A virus H3N2 = test: Antiviral activity against Influenza A virus H3N2 infected in MDCK cells assessed as inhibition of virus-induced cytopathicity; format: functional, organism-based
Procedure, shortened: (§2)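 Confluent monolayers in 96-well plates were inoculated with 100 CCID50 of virus in the presence of varying concentrations of compound. Read-out was inhibition of virus-induced cytopathicity, compared with untreated infected cultures. Cytotoxicity was judged microscopically or by MTT viability staining.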

[2] = Selectivity index, ratio of CC50 for cat CRFK cells to IC50 for chloroquine-resistant asexual erythrocytic stage of Plasmodium falciparum Dd2; format: functional
Procedure, shortened: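 Ratio of CRFK CC50 (μM) to Dd2 IC50 […]. CC50 is the 50% cytotoxic concentration in feline kidney CRFK cells, measured as cell viability by colorimetric formazan-based MTS assay. Dd2 IC50 is from the parasite LDH growth-inhibition assay.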

Ferriprotoporphyrin IX [3] = test: Binding affinity to monomeric Fe(III)PPIX at pH 5.6
Procedure, shortened: (§3)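 UV-vis titration of monomeric Fe(III)PPIX (2.4 μM) with stepwise additions of compound (0−69 μM, in DMSO), in aqueous DMSO. Buffer was 0.02 M HEPES at pH 7.4 or 0.02 M MES at pH 5.6. Decrease of the Soret band at 402 nm was followed. Association constants were calculated from the titration curves. Stoichiometry was taken from Job's plot.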

Human alphaherpesvirus 3 = test: Antiviral activity against Varicella-zoster virus infected in HEL cells assessed as inhibition of virus-induced cytopathicity; format: functional, organism-based
[4] = tested on: Vesicular stomatitis virus; test: Antiviral activity against Vesicular stomatitis virus infected in human HeLa cells assessed as inhibition of virus-induced cytopathicity; format: functional, organism-based; procedure, shortened: as §2
Ferriprotoporphyrin IX [5] = test: Binding affinity to monomeric Fe(III)PPIX at pH 7.4; procedure, shortened: as §3
[6] = Cytotoxicity against human HeLa cells assessed as alteration of cell morphology by microscopic analysis; format: cell-based; settings: read-out: MIC
Procedure, shortened: (§4)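 Cells (Vero, HEL, MDCK or HeLa) were exposed to a range of sample concentrations. The value reported is the concentration required to cause a microscopically detectable alteration of normal cell morphology.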

Human alphaherpesvirus 1 [7] = test: Antiviral activity against thymidine kinase-negative acyclovir-resistant HSV-1 KOS infected in HEL cells assessed as inhibition of virus-induced cytopathicity; format: functional, organism-based; procedure, shortened: as §2
Human alphaherpesvirus 2 = test: Antiviral activity against HSV-2 G infected in HEL cells assessed as inhibition of virus-induced cytopathicity; format: functional, organism-based; settings: strain G
Procedure, shortened: (§5)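 Confluent monolayers (HEL, Vero, HeLa or CrFK, as applicable) were inoculated with 100 CCID50 of virus, with 1 CCID50 being the dose that infects 50% of cultures. Infection ran in the presence of varying compound concentrations. Inhibition of virus-induced cytopathicity was scored against infected cultures left untreated.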

[8] = Cytotoxicity against cat CRFK cells assessed as cell viability by MTS assay; format: cell-based, Felis catus
Procedure, shortened: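 CRFK cells were exposed to varying sample concentrations. Cell viability was measured with the colorimetric formazan-based MTS assay, and the 50% cytotoxic concentration (CC50) was derived from it.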

[9] = n-octanol-PBS buffer distribution coefficient, log D of the compound at pH 7.4 after 24 hrs by HPLC analysis; format: physicochemical
Human betaherpesvirus 5 [10] = test: Antiviral activity against Cytomegalovirus Davis infected in HEL cells assessed as inhibition of virus-induced cytopathicity; format: functional, organism-based
Vaccinia virus = test: Antiviral activity against Vaccinia virus infected in HEL cells assessed as inhibition of virus-induced cytopathicity; format: functional, organism-based; settings: Orthopoxvirus vaccinia; procedure, shortened: as §2
Influenza A virus = test: Antiviral activity against influenza A virus H1N1 infected in MDCK cells assessed as inhibition of virus-induced cytopathicity; format: functional, organism-based; procedure, shortened: as §2
Heme [11] = test: Binding affinity to mu-oxodimeric heme at pH 5.8
Procedure, shortened: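 μ-Oxo dimer heme (10 μM) in 20 mM phosphate buffer, pH 5.8, titrated stepwise with compound (0.3−16 μM). Decrease in absorbance at 362 nm was monitored, and the binding constant was calculated from the titration curve.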

Human betaherpesvirus 5 [12] = test: Antiviral activity against Cytomegalovirus AD169 infected in HEL cells assessed as inhibition of virus-induced cytopathicity; format: functional, organism-based
Heme [13] = test: Binding affinity to heme assessed as inhibition of beta-hematin formation at 1.2 equiv after 1 hr by FT-IR spectroscopic analysis
Feline coronavirus = test: Antiviral activity against Feline coronavirus infected in cat CRFK cells assessed as inhibition of virus-induced cytopathicity; format: functional, organism-based; procedure, shortened: as §5
DNA [14] = test: Binding affinity to calf thymus DNA assessed as hypochromic shift at 66.6 uM after 5 mins by UV-spectrophotometric analysis; format: nucleic-acid assay; settings: Bos taurus
[15] = Aqueous solubility of the compound in PBS buffer at pH 7.4 after 24 hrs by HPLC analysis; format: physicochemical; settings: pH 7.4, 24 h
Plasmodium falciparum [16] = test: Antiplasmodial activity against chloroquine-resistant asexual erythrocytic stage of Plasmodium falciparum Dd2 assessed as parasite growth inhibition by lactate dehydrogenase assay; format: functional, organism-based; procedure, shortened: as §1
Human respirovirus 3 = test: Antiviral activity against parainfluenza virus 3 infected in African green monkey Vero cells assessed as inhibition of virus-induced cytopathicity; format: functional, organism-based; procedure, shortened: as §5
MDCK = test: Cytotoxicity against MDCK cells assessed as alteration of cell morphology by microscopic analysis; format: cell-based, Canis lupus familiaris; settings: dog; procedure, shortened: as §4
Sindbis virus = test: Antiviral activity against Sindbis virus infected in African green monkey Vero cells assessed as inhibition of virus-induced cytopathicity; format: functional, organism-based
Ferriprotoporphyrin IX [17] = test: Binding affinity to monomeric Fe(III)PPIX at 5 umol by mass spectra analysis
Procedure, shortened: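 Solution-phase mass spectra were recorded after adding monomeric heme (5 μmol) to the compound (5 μmol) in 40% aqueous DMSO. The region between 1008 and 1024 Da was examined for adduct signals.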

Plasmodium falciparum [18] = test: Potency index, ratio of chloroquine IC50 to compound IC50 for chloroquine-resistant asexual erythrocytic stage of Plasmodium falciparum Dd2; format: functional
Human alphaherpesvirus 1 [19] = test: Antiviral activity against HSV-1 KOS infected in HEL cells assessed as inhibition of virus-induced cytopathicity; format: functional, organism-based; procedure, shortened: as §5
Escherichia coli = test: Binding affinity to Escherichia coli pUC18 DNA by fluorescence spectrophotometric analysis
Procedure, shortened: (§6)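 Steady-state fluorescence titration at ambient temperature, with excitation at 330 nm and emission at 376 nm. […] Binding constant derived from the emission changes.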

HEL = test: Cytotoxicity against HEL cells assessed as alteration of cell morphology by microscopic analysis; format: cell-based; settings: human; procedure, shortened: as §4
[20] = Solubility of the compound in octanol at pH 7.4 by HPLC analysis; format: physicochemical
Ferriprotoporphyrin IX [21] = test: Binding affinity to monomeric Fe(III)PPIX by 1H NMR spectra analysis
Coxsackievirus B4 [22] = test: Antiviral activity against Coxsackievirus B4 infected in African green monkey Vero cells assessed as inhibition of virus-induced cytopathicity; format: functional, organism-based; procedure, shortened: as §5
DNA [23] = test: Binding affinity to calf thymus DNA by fluorescence spectrophotometric analysis; format: nucleic-acid assay; settings: Bos taurus; procedure, shortened: as §6
[24] = tested on: Vesicular stomatitis virus; test: Antiviral activity against Vesicular stomatitis virus infected in HEL cells assessed as inhibition of virus-induced cytopathicity; format: functional, organism-based; procedure, shortened: as §2
Punta Toro virus = test: Antiviral activity against Punta Toro virus infected in African green monkey Vero cells assessed as inhibition of virus-induced cytopathicity; format: functional, organism-based; procedure, shortened: as §5
[25] = tested on: Respiratory syncytial virus; test: Antiviral activity against Respiratory syncytial virus infected in human HeLa cells assessed as inhibition of virus-induced cytopathicity; format: functional, organism-based; procedure, shortened: as §5
Vero = test: Cytotoxicity against African green monkey Vero cells assessed as alteration of cell morphology by microscopic analysis; format: cell-based; settings: chlorocebus sabaeus; procedure, shortened: as §4
Felid alphaherpesvirus 1 = test: Antiviral activity against Feline herpesvirus infected in cat CRFK cells assessed as inhibition of virus-induced cytopathicity; format: functional, organism-based; procedure, shortened: as §5
[26] = tested on: Mammalian orthoreovirus 1; test: Antiviral activity against Reovirus 1 infected in African green monkey Vero cells assessed as inhibition of virus-induced cytopathicity; format: functional, organism-based; procedure, shortened: as §5
DNA [27] = test: Binding affinity to calf thymus DNA at 5:1 DNA to compound ratio by spectrophotometric analysis (reference value: 59.5 degC); format: nucleic-acid assay; settings: Bos taurus
Coxsackievirus B4 [28] = test: Antiviral activity against Coxsackievirus B4 infected in human HeLa cells assessed as inhibition of virus-induced cytopathicity; format: functional, organism-based; procedure, shortened: as §5
HeLa = test: Cytotoxicity against human HeLa cells assessed as growth inhibition by MTT assay; format: cell-based
DNA [29] = test: Binding affinity to calf thymus DNA at 5:1 DNA to compound ratio by spectrophotometric analysis; format: nucleic-acid assay; settings: Bos taurus

With `Clc1ccc2c(NCCCNc3nccc(N4CCCCC4)n3)ccnc2c1` the IC50 (Plasmodium falciparum [1]) was 0.0226 µM, the inhibition (Influenza A virus H3N2) was “inactive” and the “Ratio CC50/IC50” value [2] was 228. For the same molecule, the log Ks (Ferriprotoporphyrin IX [3]) was 4.59, the inhibition (Human alphaherpesvirus 3) was “inactive” and the inhibition [4] was “inactive”. The log Ks (Ferriprotoporphyrin IX [5]) was 4.63, the MCC [6] was 100 µM and the inhibition (Human alphaherpesvirus 1 [7]) was “inactive”. For the same molecule, the inhibition (Human alphaherpesvirus 2) was “inactive”, the CC50 [8] was 9.8 µM and the logD at 24 h [9] was 0.845. The inhibition (Human betaherpesvirus 5 [10]) was “inactive”, the inhibition (Vaccinia virus) was “inactive” and the inhibition (Influenza A virus) was “inactive”. For the same molecule, the log Ks (Heme [11]) was 5.84, the inhibition (Human betaherpesvirus 5 [12]) was “inactive” and the inhibition (Heme [13]) was “Active”. The inhibition (Feline coronavirus) was “inactive”, the Activity (DNA [14]) was 23% and the solubility [15] was 0.25 µM (≈ 0.0992 µg/mL). The IC50 (Plasmodium falciparum [16]) was 0.043 µM, the inhibition (Human respirovirus 3) was “inactive” and the Activity (MDCK) was “Non-toxic”. The inhibition (Sindbis virus) was “inactive”, the Activity (Ferriprotoporphyrin IX [17]) was “Active” and the “Ratio IC50” value (Plasmodium falciparum [18]) was 3.2. The inhibition (Human alphaherpesvirus 1 [19]) was “inactive”, the log Ks (Escherichia coli) was 3.99 and the Activity (HEL) was “Non-toxic”. For the same molecule, the solubility [20] was 1.74 µM (≈ 0.691 µg/mL), the Activity (Ferriprotoporphyrin IX [21]) was “Active” and the inhibition (Coxsackievirus B4 [22]) was “inactive”. For the same molecule, the log Ks (DNA [23]) was 3.64, the inhibition [24] was “inactive” and the inhibition (Punta Toro virus) was “inactive”. The inhibition [25] was “inactive”, the Activity (Vero) was “Non-toxic” and the inhibition (Felid alphaherpesvirus 1) was “inactive”. The inhibition [26] was “inactive”, the Tm (DNA [27]) was 67.8 °C and the inhibition (Coxsackievirus B4 [28]) was “inactive”.

For `CCN(CC)CCCC(C)Nc1ccnc2cc(Cl)ccc12` (centres undefined) [CHLOROQUINE PHOSPHATE], the IC50 (HeLa) was 30 µM and the Activity (DNA [29]) was “Active”.
